ChEMBL document CHEMBL5724801, “EUbOPEN Chemogenomics Library - Multiplex” (2024)
Values joined by “and” are separate entries in the source; they are usually repeats but may differ in a detail not shown here. Identical values can stand only once.

Tested on: U2OS
Experiment: Multiplex assay against U2OS
Assay type: toxicity, cell-based
Settings: human
Outline: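 Live cells were stained at seeding with Hoechst33342, BioTracker Green Microtubule Cytoskeleton Dye, MitoTracker Red and Annexin V Alexa Fluor 680, then imaged on a CQ1 microscope at 37°C and 5% CO2 after compound addition. CellPathfinder machine-learning gating split cells into Hoechst high-intensity objects or normal cells. Normal cells were split into healthy, pyknosed or fragmented nuclei, and pyknosed cells into mitotic or apoptotic. Tubulin, mitochondrial-mass and membrane-permeability phenotypes are per cents of healthy-nucleus cells.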

[1] = 12 h, 1 µM, compound concentration 1 uM
[2] = 12 h, 10 µM, compound concentration 10 uM
[3] = 24 h, 1 µM, compound concentration 1 uM
[4] = 24 h, 10 µM, compound concentration 10 uM
[5] = 48 h, 1 µM, compound concentration 1 uM
[6] = 48 h, 10 µM, compound concentration 10 uM

Cl.O=S(=O)(c1cccc2c(I)cccc12)N1CCCNCC1
Population Apoptotic (%) [1]: 56.67% and 27.27% | Population Fragmented Nuclei (%) [1]: 2.94% and 4.55% | Population Healthy Nuclei (%) [1]: 89.04% and 87.12% | Population Hoechst High Intensity Objects (%) [1]: 0% | Population Membrane Permeable-Phenotype (%) [1]: 1.5% and 1.74% | Population Mitochondria Different-Phenotype (%) [1]: 0.3% and 6.09% | Population Mitotic Cells (%) [1]: 43.33% and 72.73% | Population Normal (%) [1]: 100% | Population Pyknosed Nuclei (%) [1]: 8.02% and 8.33% | Population Tubulin-Different-Phenotype (%) [1]: 1.2% and 0% | Total Cell Count [1]: 374 and 132 | Population Apoptotic (%) [2]: 35.59% and 25% | Population Fragmented Nuclei (%) [2]: 1.04% and 0.7% | Population Healthy Nuclei (%) [2]: 86.75% and 74.13% | Population Hoechst High Intensity Objects (%) [2]: 0% | Population Membrane Permeable-Phenotype (%) [2]: 1.67% and 4.72% | Population Mitotic Cells (%) [2]: 64.41% and 75% | Population Normal (%) [2]: 100% | Population Pyknosed Nuclei (%) [2]: 12.22% and 25.17% | Population Tubulin-Different-Phenotype (%) [2]: 5.73% and 1.89% | Population Apoptotic (%) [3]: 47.27% and 30.77% | Population Fragmented Nuclei (%) [3]: 1.85% and 3.49% | Population Healthy Nuclei (%) [3]: 86.83% and 88.95% | Population Hoechst High Intensity Objects (%) [3]: 0% and 0.58% | Population Membrane Permeable-Phenotype (%) [3]: 1.42% and 0.65% | Population Mitochondria Different-Phenotype (%) [3]: 0% and 4.58% | Population Mitotic Cells (%) [3]: 52.73% and 69.23% | Population Normal (%) [3]: 100% and 99.42% | Population Pyknosed Nuclei (%) [3]: 11.32% and 7.56% | Population Tubulin-Different-Phenotype (%) [3]: 0.47% and 1.96% | Total Cell Count [3]: 486 and 173 | Population Apoptotic (%) [4]: 46.38% and 25% | Population Fragmented Nuclei (%) [4]: 1.31% and 1.69% | Population Healthy Nuclei (%) [4]: 87.4% and 73.6% | Population Hoechst High Intensity Objects (%) [4]: 0% | Population Membrane Permeable-Phenotype (%) [4]: 0.94% and 3.82% | Population Mitotic Cells (%) [4]: 53.62% and 75% | Population Normal (%) [4]: 100% | Population Pyknosed Nuclei (%) [4]: 11.29% and 24.72% | Population Tubulin-Different-Phenotype (%) [4]: 1.87% and 3.05% | Population Apoptotic (%) [5]: 40% and 50% | Population Fragmented Nuclei (%) [5]: 1.92% and 2.4% | Population Healthy Nuclei (%) [5]: 89.6% and 90.07% | Population Hoechst High Intensity Objects (%) [5]: 0% | Population Membrane Permeable-Phenotype (%) [5]: 0.88% and 3.42% | Population Mitochondria Different-Phenotype (%) [5]: 0% and 2.66% | Population Mitotic Cells (%) [5]: 60% and 50% | Population Normal (%) [5]: 100% | Population Pyknosed Nuclei (%) [5]: 8.47% and 7.53% | Population Tubulin-Different-Phenotype (%) [5]: 0.88% and 2.28% | Population Apoptotic (%) [6]: 44.03% and 45.31% | Population Fragmented Nuclei (%) [6]: 1.9% and 3.72% | Population Healthy Nuclei (%) [6]: 82.95% and 72.49% | Population Hoechst High Intensity Objects (%) [6]: 0.1% and 0% | Population Membrane Permeable-Phenotype (%) [6]: 1.26% and 4.62% | Population Mitochondria Different-Phenotype (%) [6]: 0.46% and 7.18% | Population Mitotic Cells (%) [6]: 55.97% and 54.69% | Population Normal (%) [6]: 99.9% and 100% | Population Pyknosed Nuclei (%) [6]: 15.14% and 23.79% | Population Tubulin-Different-Phenotype (%) [6]: 3.21% and 4.62%

Cn1ncnc1COc1nn2c(-c3cc(F)ccc3F)nnc2cc1C(C)(C)C
Population Apoptotic (%) [1]: 55.26% and 53.85% | Population Fragmented Nuclei (%) [1]: 0.89% and 4.24% | Population Healthy Nuclei (%) [1]: 90.6% and 80% | Population Hoechst High Intensity Objects (%) [1]: 0% | Population Mitochondria Different-Phenotype (%) [1]: 0% and 7.58% | Population Mitotic Cells (%) [1]: 44.74% and 46.15% | Population Normal (%) [1]: 100% | Population Pyknosed Nuclei (%) [1]: 8.5% and 15.76% | Population Tubulin-Different-Phenotype (%) [1]: 1.23% and 0.76% | Total Cell Count [1]: 447 and 165 | Population Apoptotic (%) [2]: 36.84% and 41.18% | Population Fragmented Nuclei (%) [2]: 1.2% and 0.65% | Population Healthy Nuclei (%) [2]: 87.43% and 88.24% | Population Hoechst High Intensity Objects (%) [2]: 0% | Population Mitotic Cells (%) [2]: 63.16% and 58.82% | Population Normal (%) [2]: 100% | Population Pyknosed Nuclei (%) [2]: 11.38% and 11.11% | Population Tubulin-Different-Phenotype (%) [2]: 1.71% and 1.48% | Total Cell Count [2]: 334 and 153 | Population Apoptotic (%) [3]: 33.9% and 52.63% | Population Fragmented Nuclei (%) [3]: 0.96% and 3.02% | Population Healthy Nuclei (%) [3]: 89.63% and 77.89% | Population Hoechst High Intensity Objects (%) [3]: 0% | Population Mitochondria Different-Phenotype (%) [3]: 0% and 7.74% | Population Mitotic Cells (%) [3]: 66.1% and 47.37% | Population Normal (%) [3]: 100% | Population Pyknosed Nuclei (%) [3]: 9.41% and 19.1% | Population Tubulin-Different-Phenotype (%) [3]: 0.53% and 0.65% | Population Apoptotic (%) [4]: 30.77% and 47.83% | Population Fragmented Nuclei (%) [4]: 1.81% and 3.66% | Population Healthy Nuclei (%) [4]: 86.39% and 84.29% | Population Hoechst High Intensity Objects (%) [4]: 0% and 0.52% | Population Mitochondria Different-Phenotype (%) [4]: 0% and 3.73% | Population Mitotic Cells (%) [4]: 69.23% and 52.17% | Population Normal (%) [4]: 100% and 99.48% | Population Pyknosed Nuclei (%) [4]: 11.79% and 12.04% | Population Tubulin-Different-Phenotype (%) [4]: 2.62% and 1.24% | Total Cell Count [4]: 441 and 192 | Population Apoptotic (%) [5]: 43.96% and 63.41% | Population Fragmented Nuclei (%) [5]: 3.06% and 2.48% | Population Healthy Nuclei (%) [5]: 88.51% and 84.83% | Population Hoechst High Intensity Objects (%) [5]: 0% and 0.31% | Population Mitochondria Different-Phenotype (%) [5]: 0% and 6.93% | Population Mitotic Cells (%) [5]: 56.04% and 36.59% | Population Normal (%) [5]: 100% and 99.69% | Population Pyknosed Nuclei (%) [5]: 8.43% and 12.69% | Population Tubulin-Different-Phenotype (%) [5]: 1.05% and 0.73% | Population Apoptotic (%) [6]: 56.04% and 51.22% | Population Fragmented Nuclei (%) [6]: 2.31% and 1.96% | Population Healthy Nuclei (%) [6]: 87.15% and 84.64% | Population Hoechst High Intensity Objects (%) [6]: 0% | Population Mitochondria Different-Phenotype (%) [6]: 0.13% and 5.41% | Population Mitotic Cells (%) [6]: 43.96% and 48.78% | Population Normal (%) [6]: 100% | Population Pyknosed Nuclei (%) [6]: 10.53% and 13.4% | Population Tubulin-Different-Phenotype (%) [6]: 1.86% and 1.54% | Total Cell Count [6]: 864 and 306

CC(=O)Nc1cccc2c1c(Sc1ccc(Cl)cc1)c(C)n2CC(=O)O [AZD1981]
Population Apoptotic (%) [1]: 68% and 83% | Population Fragmented Nuclei (%) [1]: 24% and 16% | Population Healthy Nuclei (%) [1]: 68% and 76% | Population Hoechst High Intensity Objects (%) [1]: 3% and 1% | Population Membrane Permeable-Phenotype (%) [1]: 3% and 6% | Population Mitochondria Different-Phenotype (%) [1]: 0% and 1% | Population Mitotic Cells (%) [1]: 31% and 16% | Population Normal (%) [1]: 96% and 98% | Population Pyknosed Nuclei (%) [1]: 6% and 7% | Population Tubulin-Different-Phenotype (%) [1]: 2% and 3% | Population Apoptotic (%) [2]: 83% and 80% | Population Fragmented Nuclei (%) [2]: 25% and 19% | Population Healthy Nuclei (%) [2]: 66% and 76% | Population Hoechst High Intensity Objects (%) [2]: 2% and 3% | Population Membrane Permeable-Phenotype (%) [2]: 8% and 10% | Population Mitochondria Different-Phenotype (%) [2]: 0% and 3% | Population Mitotic Cells (%) [2]: 16% and 20% | Population Normal (%) [2]: 97% and 96% | Population Pyknosed Nuclei (%) [2]: 7% and 4% | Population Tubulin-Different-Phenotype (%) [2]: 1% and 5% | Total Cell Count [2]: 231 and 122 | Population Apoptotic (%) [3]: 91% and 50% | Population Fragmented Nuclei (%) [3]: 25% and 16% | Population Healthy Nuclei (%) [3]: 66% and 82% | Population Hoechst High Intensity Objects (%) [3]: 2% and 0% | Population Membrane Permeable-Phenotype (%) [3]: 5% and 4% | Population Mitochondria Different-Phenotype (%) [3]: 1% and 3% | Population Normal (%) [3]: 97% and 100% | Population Pyknosed Nuclei (%) [3]: 8% and 1% | Population Tubulin-Different-Phenotype (%) [3]: 3% and 0% | Total Cell Count [3]: 289 and 106 | Population Apoptotic (%) [4]: 88% and 100% | Population Fragmented Nuclei (%) [4]: 23% and 14% | Population Healthy Nuclei (%) [4]: 66% and 77% | Population Hoechst High Intensity Objects (%) [4]: 0% | Population Membrane Permeable-Phenotype (%) [4]: 6% and 3% | Population Mitochondria Different-Phenotype (%) [4]: 2% and 4% | Population Mitotic Cells (%) [4]: 11% and 0% | Population Normal (%) [4]: 99% | Population Pyknosed Nuclei (%) [4]: 9% and 8% | Population Tubulin-Different-Phenotype (%) [4]: 2% and 0% | Total Cell Count [4]: 266 and 125 | Population Apoptotic (%) [5]: 91% and 81% | Population Fragmented Nuclei (%) [5]: 16% and 9% | Population Healthy Nuclei (%) [5]: 74% and 82% | Population Hoechst High Intensity Objects (%) [5]: 1% and 3% | Population Membrane Permeable-Phenotype (%) [5]: 6% | Population Mitochondria Different-Phenotype (%) [5]: 2% and 0% | Population Mitotic Cells (%) [5]: 8% and 18% | Population Normal (%) [5]: 98% and 96% | Population Pyknosed Nuclei (%) [5]: 9% and 7% | Population Tubulin-Different-Phenotype (%) [5]: 4% and 1% | Total Cell Count [5]: 375 and 144 | Population Apoptotic (%) [6]: 100% and 85% | Population Fragmented Nuclei (%) [6]: 18% and 14% | Population Healthy Nuclei (%) [6]: 75% and 73% | Population Hoechst High Intensity Objects (%) [6]: 2% and 1% | Population Membrane Permeable-Phenotype (%) [6]: 7% | Population Mitochondria Different-Phenotype (%) [6]: 2% and 4% | Population Mitotic Cells (%) [6]: 0% and 15% | Population Normal (%) [6]: 97% and 98% | Population Pyknosed Nuclei (%) [6]: 5% and 11% | Population Tubulin-Different-Phenotype (%) [6]: 4% | Total Cell Count [6]: 366 and 171
